Assay results as given in ChEMBL document CHEMBL4130539, “Novel ureidopropanamide based N-formyl peptide receptor 2 (FPR2) agonists with potential application for central nervous system disorders characterized by neuroinflammation” (Eur J Med Chem, 2017).
Activity calls are given as the source filed them. The calls are words filed in the database; no cut-off is given here.

Experiments:
[1] = biological target: T1, N-formyl peptide receptor 2 (Homo sapiens, UniProt P25090); assay: Agonist activity at human FPR2 expressed in human HL60 cells assessed as induction of calcium mobilization measured every 5 secs for 240 secs by Fluo-4-AM dye based fluorometric method; assay type: functional, cell-based; conditions: read-out: EC50
T1 sequence (P25090 whole entry): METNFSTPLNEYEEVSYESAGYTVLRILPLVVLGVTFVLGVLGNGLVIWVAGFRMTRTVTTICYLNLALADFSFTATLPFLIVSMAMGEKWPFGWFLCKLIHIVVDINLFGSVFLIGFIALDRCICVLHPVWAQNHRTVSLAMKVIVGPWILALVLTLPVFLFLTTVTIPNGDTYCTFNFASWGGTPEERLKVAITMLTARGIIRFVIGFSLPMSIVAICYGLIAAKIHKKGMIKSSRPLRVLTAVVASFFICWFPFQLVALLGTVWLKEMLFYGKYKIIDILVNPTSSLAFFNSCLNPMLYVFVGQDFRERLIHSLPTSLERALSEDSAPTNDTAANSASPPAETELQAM

[2] = biological target: T2, N-formyl peptide receptor 2 (Homo sapiens) (UniProt P25090); assay: Agonist activity at human FPR2 expressed in human HL60 cells assessed as induction of calcium mobilization measured every 5 secs for 240 secs by Fluo-4-AM dye based fluorometric method relative to WKYMVM; assay type: functional, cell-based
T2 sequence (whole entry): T1 sequence (P25090 whole entry)

[3] = biological target: T3, fMet-Leu-Phe receptor (Homo sapiens, UniProt P21462); assay: Agonist activity at human FPR1 expressed in human HL60 cells assessed as induction of calcium mobilization measured every 5 secs for 240 secs by Fluo-4-AM dye based fluorometric method; assay type: functional, cell-based; conditions: read-out: EC50
T3 sequence (P21462 whole entry): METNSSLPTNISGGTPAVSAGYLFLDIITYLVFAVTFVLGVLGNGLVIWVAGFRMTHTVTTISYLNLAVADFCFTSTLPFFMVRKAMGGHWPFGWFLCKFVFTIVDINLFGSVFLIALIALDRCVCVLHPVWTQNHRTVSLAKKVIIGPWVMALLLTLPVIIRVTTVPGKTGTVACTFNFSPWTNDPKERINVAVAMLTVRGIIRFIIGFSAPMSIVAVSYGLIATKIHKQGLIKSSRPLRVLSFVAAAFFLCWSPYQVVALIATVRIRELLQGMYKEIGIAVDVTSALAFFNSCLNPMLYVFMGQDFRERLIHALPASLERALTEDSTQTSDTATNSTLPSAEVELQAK

[4] = biological target: T4, fMet-Leu-Phe receptor (Homo sapiens) (UniProt P21462); assay: Agonist activity at human FPR1 expressed in human HL60 cells assessed as induction of calcium mobilization measured every 5 secs for 240 secs by Fluo-4-AM dye based fluorometric method relative to fMLF; assay type: functional, cell-based
T4 sequence (whole entry): T3 sequence (P21462 whole entry)

[5] = biological target: T1, N-formyl peptide receptor 2; assay: Agonist activity at FPR2 in human neutrophils assessed as induction of calcium mobilization measured every 5 secs for 240 secs by Fluo-4-AM dye based fluorometric method; assay type: functional; conditions: read-out: EC50
[6] = Metabolic stability in rat liver microsomes assessed as parent compound remaining at 10 uM preincubated for 10 mins followed by NADPH addition measured after 30 mins by liquid chromatographic method; assay type: ADME, microsome; conditions: 0.5 h
[7] = Half life in rat liver microsomes at 10 uM preincubated for 10 mins followed by NADPH addition by liquid chromatographic method; assay type: ADME, microsome
[8] = Intrinsic clearance in rat liver microsomes at 10 uM preincubated for 10 mins followed by NADPH addition by liquid chromatographic method; assay type: ADME, microsome
[9] = tested on: Microglia; assay: Cytotoxicity against Sprague-Dawley rat primary microglia cells assessed as cell death at 0.5 to 10 uM after 24 hrs by LDH assay; assay type: cell-based
[10] = tested on: Microglia; assay: Cytotoxicity against Sprague-Dawley rat primary microglia cells assessed as reduction in cell viability at 0.5 to 10 uM after 24 hrs by MTT assay; assay type: cell-based
[11] = tested on: Microglia; assay: Cytotoxicity against Sprague-Dawley rat primary microglia cells assessed as cell death at 50 uM after 24 hrs by LDH assay; assay type: cell-based
[12] = tested on: Microglia; assay: Cytotoxicity against Sprague-Dawley rat primary microglia cells assessed as reduction in cell viability at 50 uM after 24 hrs by MTT assay; assay type: cell-based
[13] = tested on: Microglia; assay: Cytoprotection against LPS-induced cell death in Sprague-Dawley rat primary microglia cells at 1 to 5 uM pretreated for 1 hr followed by LPS stimulation for 24 hrs by LDH assay; assay type: functional, cell-based
[14] = tested on: Microglia; assay: Cytoprotection against LPS-induced cell death in Sprague-Dawley rat primary microglia cells at 0.5 to 50 uM pretreated for 1 hr followed by LPS stimulation for 24 hrs by MTT assay; assay type: functional, cell-based
[15] = tested on: Microglia; assay: Proinflammatory activity in Sprague-Dawley rat primary microglia cells assessed as induction of NO level up to 10 uM after 24 hrs by Griess reagent based assay; assay type: cell-based
Outline: (§1)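 Rat primary cortical microglia (Sprague-Dawley pups, 1–2 days old, >95% Iba-1/CD11b-positive) given agonist without LPS for 24 h; WRW4 added 30 min before agonist where indicated. Supernatant NO measured with Griess reagent (540 nm, 10 min room temperature); TNF-α and IL-1β by ELISA. Values normalized to vehicle-treated cells (100%).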

[16] = tested on: Microglia; assay: Proinflammatory activity in Sprague-Dawley rat primary microglia cells assessed as induction of NO level up to 10 uM after 24 hrs in presence of FPR2 antagonist WRW4 by Griess reagent based assay; assay type: cell-based; outline: as §1
[17] = tested on: Microglia; assay: Anti-inflammatory activity in Sprague-Dawley rat primary microglia cells assessed as inhibition of LPS-induced NO level at 5 to 10 uM pretreated for 1 hr followed by LPS stimulation for 24 hrs by Griess reagent based assay; assay type: functional, cell-based
Outline: (§2)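 Primary microglia from cortices of 1–2-day-old Sprague-Dawley rats, shaken off mixed cultures at day 9 in vitro, >95% Iba-1/CD11b-positive, used 2 days after plating. Agonist added 1 h before LPS (E. coli 0111:B4, 100 ng/ml) for 24 h; WRW4 given 30 min before agonist where stated. Medium NO by Griess reaction (540 nm); TNF-α and IL-1β by ELISA. Data as % of vehicle-treated control.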

[18] = tested on: Microglia; assay: Anti-inflammatory activity in Sprague-Dawley rat primary microglia cells assessed as inhibition of LPS-induced NO level up to 10 uM pretreated for 1 hr followed by LPS stimulation for 24 hrs in presence of FPR2 antagonist WRW4 by Griess reagent based assay; assay type: functional, cell-based; outline: as §2
[19] = tested on: Microglia; assay: Proinflammatory activity in Sprague-Dawley rat primary microglia cells assessed as induction of IL-1beta level up to 10 uM after 24 hrs by ELISA; assay type: cell-based; outline: as §1
[20] = tested on: Microglia; assay: Proinflammatory activity in Sprague-Dawley rat primary microglia cells assessed as induction of TNFalpha level up to 10 uM after 24 hrs by ELISA; assay type: cell-based; outline: as §1
[21] = tested on: Microglia; assay: Proinflammatory activity in Sprague-Dawley rat primary microglia cells assessed as induction of IL-1beta level up to 10 uM after 24 hrs in presence of FPR2 antagonist WRW4 by ELISA; assay type: cell-based; outline: as §1
[22] = tested on: Microglia; assay: Proinflammatory activity in Sprague-Dawley rat primary microglia cells assessed as induction of TNFalpha level up to 10 uM after 24 hrs in presence of FPR2 antagonist WRW4 by ELISA; assay type: cell-based; outline: as §1
[23] = tested on: Microglia; assay: Anti-inflammatory activity in Sprague-Dawley rat primary microglia cells assessed as inhibition of LPS-induced IL-1beta level up to 10 uM pretreated for 1 hr followed by LPS stimulation for 24 hrs by ELISA; assay type: functional, cell-based; outline: as §2
[24] = tested on: Microglia; assay: Anti-inflammatory activity in Sprague-Dawley rat primary microglia cells assessed as inhibition of LPS-induced TNFalpha level up to 10 uM pretreated for 1 hr followed by LPS stimulation for 24 hrs by ELISA; assay type: functional, cell-based; outline: as §2
[25] = tested on: Microglia; assay: Anti-inflammatory activity in Sprague-Dawley rat primary microglia cells assessed as inhibition of LPS-induced IL-1beta level up to 10 uM pretreated for 1 hr followed by LPS stimulation for 24 hrs in presence of FPR2 antagonist WRW4 by ELISA; assay type: functional, cell-based; outline: as §2
[26] = tested on: Microglia; assay: Anti-inflammatory activity in Sprague-Dawley rat primary microglia cells assessed as inhibition of LPS-induced TNFalpha level up to 10 uM pretreated for 1 hr followed by LPS stimulation for 24 hrs in presence of FPR2 antagonist WRW4 by ELISA; assay type: functional, cell-based; outline: as §2
[27] = Efflux ratio of apparent permeability in hCMEC/D3 cells at 5 to 10 uM after 2 hrs by UV-spectroscopic method; assay type: ADME, cell-based; conditions: human, hcmec/d3, 2 h
[28] = biological target: T2, N-formyl peptide receptor 2 (Homo sapiens); assay: Agonist activity at FPR2 in human neutrophils assessed as induction of calcium mobilization measured every 5 secs for 240 secs by Fluo-4-AM dye based fluorometric method relative to fMLF
[29] = biological target: T1, N-formyl peptide receptor 2; assay: Agonist activity at human FPR2 expressed in human HL60 cells assessed as induction of calcium mobilization; assay type: functional, cell-based
[30] = biological target: T2, N-formyl peptide receptor 2 (Homo sapiens); assay: Agonist activity at human FPR2 expressed in human HL60 cells assessed as induction of calcium mobilization relative to control; assay type: functional, cell-based
[31] = tested on: Microglia; assay: Anti-inflammatory activity in Sprague-Dawley rat primary microglia cells assessed as inhibition of LPS-induced NO level up to 10 uM pretreated for 1 hr followed by LPS stimulation for 24 hrs by Griess reagent based assay; assay type: functional, cell-based; outline: as §2
[32] = biological target: T3, fMet-Leu-Phe receptor; assay: Agonist activity at human FPR1 expressed in human HL60 cells assessed as induction of calcium mobilization; assay type: functional, cell-based
[33] = tested on: Microglia; assay: Anti-inflammatory activity in Sprague-Dawley rat primary microglia cells assessed as inhibition of LPS-induced IL-1beta level at 0.05 to 0.1 uM pretreated for 1 hr followed by LPS stimulation for 24 hrs by ELISA; assay type: functional, cell-based; outline: as §2
[34] = tested on: Microglia; assay: Anti-inflammatory activity in Sprague-Dawley rat primary microglia cells assessed as inhibition of LPS-induced TNFalpha level at 0.05 to 0.1 uM pretreated for 1 hr followed by LPS stimulation for 24 hrs by ELISA; assay type: functional, cell-based; outline: as §2

Row | EC50 [1] [nM] | Efficacy [2] [%] | EC50 [3] [nM] | Efficacy [4] [%] | EC50 [5] [nM] | Stability [6] [%] | t1/2 [7] [h] | Microsomal intrinsic clearance (CLint) [8] [µL/min/mg] | SMILES | Activity [9] | Activity [10] | Activity [11] | Activity [13] | Activity [14] | Activity [15] | Activity [16] | Activity [19] | Activity [20] | Activity [21] | Activity [22] | inhibition [23] | further results
1 | 630 | 100 | 2800 | 75 | 2500 | 56 | 2 | 5.78 | N#Cc1ccc(C[C@H](NC(=O)Nc2ccc([N+](=O)[O-])cc2)C(=O)NCC2(c3ccccc3)CC2)cc1 | Non-Toxic | Non-Toxic | Toxic | Active | inactive | Non-Toxic | Non-Toxic | Non-Toxic | Non-Toxic | Non-Toxic | Non-Toxic | Active | Activity [12]: Toxic; inhibition [17]: Active; inhibition [18]: Active; inhibition [24]: Active; inhibition [25]: Active; inhibition [26]: Active; Ratio [27]: 5.06; Efficacy [28]: 115%
2 | 3900 | 80 | 5200 | 55 | 190 | 33 | 0.8 | 14.4 | N#Cc1ccc(C[C@H](NC(=O)Nc2ccc(F)cc2)C(=O)NCC2(c3ccc(F)c(Cl)c3)CC2)cc1 | Non-Toxic | Non-Toxic | Toxic | Active | inactive | Non-Toxic | Non-Toxic | Non-Toxic | Non-Toxic | Non-Toxic | Non-Toxic | Active | Activity [12]: Toxic; inhibition [31]: inactive; inhibition [24]: Active; inhibition [25]: inactive; inhibition [26]: inactive; inhibition [33]: inactive; inhibition [34]: inactive; Ratio [27]: 2.6; Efficacy [28]: 130%

The remaining lines, values behind:

Row | SMILES | EC50 [1] [nM] | Efficacy [2] [%] | EC50 [3] [nM] | Efficacy [4] [%] | EC50 [5] [nM] | Stability [6] [%] | t1/2 [7] [h] | Microsomal intrinsic clearance (CLint) [8] [µL/min/mg] | Activity [9] | Activity [10] | Activity [11] | Activity [13] | Activity [14] | Activity [15] | Activity [16] | Activity [19] | Activity [20] | Activity [21] | Activity [22] | inhibition [23] | further results
3 | O=C(Nc1ccc([N+](=O)[O-])cc1)N[C@@H](Cc1c[nH]c2ccccc12)C(=O)NCC1(c2ccccc2)CC1 | – | – | – | – | – | 11 | – | – | – | – | – | – | – | – | – | – | – | – | – | – | EC50 [29]: 7600 nM; Efficacy [30]: 60%
4 | O=C(Nc1ccc([N+](=O)[O-])cc1)N[C@H](Cc1cccnc1)C(=O)NCC1(c2ccccc2)CC1 | 2900 | 60 | 1500 | 145 | 120 | 45 | 1.65 | 7 | Non-Toxic | Non-Toxic | Toxic | Active | inactive | Non-Toxic | Non-Toxic | Non-Toxic | Non-Toxic | Non-Toxic | Non-Toxic | Active | inhibition [31]: inactive; inhibition [24]: Active; inhibition [25]: inactive; Ratio [27]: 3.7; Efficacy [28]: 90%
5 | COc1ccc(NC(=O)N[C@@H](Cc2c[nH]c3ccccc23)C(=O)NCC2(c3ccc(OC)cn3)CCCCC2)cc1 | – | – | – | – | – | 4 | – | – | – | – | – | – | – | – | – | – | – | – | – | – | EC50 [32]: 260 nM
